High-throughput results deposited in PubChem by several laboratories.
BB579 growth dn: growth inhibitors of yeast BB579 in restrictive medium, primary screen, yeast lifespan-shortening project, S. cerevisiae. OD615, 48 h. 0.51% of 140,000 active. inhibition, % at 10 µM. AID 804, 2007;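 active = inhibition above a set limit, 3 SD over the mean compound inhibition, cut at about 44% in these data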
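Detection: OD615 turbidity measurement; Material: Saccharomyces cerevisiae DeaD strain BB579, replicative lifespan model yeast; Timing: 48 h exposure, 30 °C; Doses: single 10 µM dose; Medium: CSMM-D restrictive synthetic medium containing dextrose (glucose); Controls: amphotericin B at 10 µg/mL as positive control.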
HCT116 bCat-KO: primary screen for growth suppressors in beta-catenin knockout HCT116 cells (colon tumor, human). viability, % at 10 µM. HCT116 beta-catenin knockout viability, CellTiter-Glo, 60 h; stronger effect = lower value. AID 818, 2007. 1.5% of 140,000 active;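 active = viability at or under a set limit, the compound median less 4 SD, cut at about 6% in these data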;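 also: 0% = Hyamine 1622 control at 20 µM and 100% = untreated cell control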
HCT116 PTEN-null: growth suppression of PTEN-null HCT116, primary screen, cell-based, CellTiter-Glo; viability, % at 10 µM; HCT116 PTEN-null viability, 60 h; stronger effect = lower value; 1.2% of 140,000 active; AID 827, 2007;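 active = viability at or below a set limit, 4 SD under the median of all tested compounds, cut at about 3.7% in these data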;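 also: PTEN knockout HCT116 line with beta catenin targeted HCT116 as companion control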
Yeast life ext: compounds extending yeast replicative lifespan, primary screen, S. cerevisiae, OD615 | AID 775, 2007 | 0.68% of 130,000 active | inhibition of the nicotinamide effect, % at 10 µM | S. cerevisiae growth with nicotinamide; deaD strain in restrictive glucose medium;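 active = inhibition above a set limit, placed 3 SD over the median of all compounds, cut at about 26% in these data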;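 also: 0% = nicotinamide-treated wells and 100% = cells grown without nicotinamide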
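Material: Modified budding yeast, DeaD strain | Medium: Restrictive glucose medium | Probe or stimulus: 1.5 mM nicotinamide | Dosing: Single dose 10 µM compound, 0.25% DMSO | Times: 48 h at 30 °C | Technique: OD615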
SDO1 yeast rescue: growth rescue of sdo1-depleted yeast, primary screen, S. cerevisiae, bone marrow failure model; S. cerevisiae sdo1-depleted JHY4D growth rescue, OD600 30 h; stronger effect = higher value; pdr5 snq2 efflux-pump mutant strain; z-score at 10 µM; 0.21% of 140,000 active;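 active = z-score above 3 at both the 24 hr and the 30 hr optical density reads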;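 also: z-score against mean and SD of all compound wells on the same plate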
* hit, by the source's call. A selection: hits, their analogues and other compounds. The true share with any hit is near 2.8%.

For CCc1ccc(/C=C/C(=O)c2cc(Br)ccc(=O)c2O)cc1 the results were BB579 growth dn 89*, HCT116 bCat-KO 5.1*, HCT116 PTEN-null 7, Yeast life ext -10 and SDO1 yeast rescue 0.71.
`CCC(C)Oc1nc2ccccc2nc1NS(=O)(=O)c1ccccc1` (stereo not drawn) gave BB579 growth dn -39, HCT116 bCat-KO 98, HCT116 PTEN-null 98, Yeast life ext 26* and SDO1 yeast rescue -1.6.
CCOC(=O)c1[nH]c2ccccc2c1NC(=O)c1ccc(Br)o1 was read as BB579 growth dn -32, HCT116 bCat-KO 82, HCT116 PTEN-null 74 and SDO1 yeast rescue -1.6.
Screening COC(=O)c1[nH]c2ccc(C)cc2c1NC(=O)CN1CCCc2ccccc21 returned BB579 growth dn -61, HCT116 bCat-KO 88, HCT116 PTEN-null 84, Yeast life ext -10 and SDO1 yeast rescue -2.1.
For O=C(Nc1cccc(Cl)c1)Nc1cccc(Cl)c1 the results were BB579 growth dn -26, HCT116 bCat-KO 86, HCT116 PTEN-null 70 and SDO1 yeast rescue -0.86.
CCOC(=O)C/C(C)=N/NC(=O)C1CC1(c1ccccc1)c1ccccc1 (stereo not drawn) was read as BB579 growth dn -24, HCT116 bCat-KO 82, HCT116 PTEN-null 87, Yeast life ext 5 and SDO1 yeast rescue -0.32.
`O=C(CSc1ncn[nH]1)Nc1ccc(Cl)c(Cl)c1` gave BB579 growth dn 5, HCT116 bCat-KO 90, HCT116 PTEN-null 88, Yeast life ext -13 and SDO1 yeast rescue 1.5.
For Cc1ccccc1Nc1nc(Nc2ccccc2C)nc(SC2=NCCS2)n1 the results were BB579 growth dn -22, HCT116 bCat-KO 66, HCT116 PTEN-null 67, Yeast life ext -5 and SDO1 yeast rescue -0.69.
For COc1ccc(C(=O)Nc2nnc(-c3ccco3)s2)cc1 the results were BB579 growth dn -48, HCT116 bCat-KO 1.6*, HCT116 PTEN-null 1.8*, Yeast life ext -15 and SDO1 yeast rescue 0.
Screening CCCN(CCC)CC(O)Cn1cc(/C=C/C(=O)c2cccs2)c2ccccc21 (stereo not drawn) returned BB579 growth dn -21, HCT116 bCat-KO 1.2*, HCT116 PTEN-null 1.3*, Yeast life ext 2 and SDO1 yeast rescue -1.1.
Screening COc1cccc(CN(C)C(=O)Nc2cccc(C(F)(F)F)c2)c1OC returned BB579 growth dn -13, HCT116 bCat-KO 85, HCT116 PTEN-null 80, Yeast life ext -3 and SDO1 yeast rescue -0.31.
Screening O=S(=O)(Nc1c(S(=O)(=O)c2ccccc2)c2nc3ccccc3nc2n1C1CCCCC1)c1ccccc1 returned BB579 growth dn -9, HCT116 bCat-KO 93, HCT116 PTEN-null 95, Yeast life ext 27* and SDO1 yeast rescue 0.99.
For COC(=O)N/N=C/c1ccc([N+](=O)[O-])s1 the results were BB579 growth dn 16, HCT116 bCat-KO 46, HCT116 PTEN-null 50, Yeast life ext -9 and SDO1 yeast rescue -0.69.
C=C(C(=O)c1ccccc1)C(CC(=O)c1ccccc1)c1ccccc1 (stereo not drawn) was read as BB579 growth dn -15, HCT116 bCat-KO 4.8*, HCT116 PTEN-null 3.1*, Yeast life ext 39* and SDO1 yeast rescue -1.2.
For O=C(CN1C(=O)C2CC=CCC2C1=O)NC1CCCc2ccccc21 (stereo not drawn) the results were BB579 growth dn -27, HCT116 bCat-KO 99, HCT116 PTEN-null 96, Yeast life ext -2 and SDO1 yeast rescue -1.4.
`COc1ccc(/C=C/C(=O)c2ccc(NC(=O)c3cccs3)cc2)cc1OC` gave BB579 growth dn -64, HCT116 bCat-KO 1.4*, HCT116 PTEN-null 1.8*, Yeast life ext -22 and SDO1 yeast rescue -1.9.
For CS(=O)(=O)c1nc(-c2ccco2)cc(C(F)(F)F)n1 the results were BB579 growth dn -49, HCT116 bCat-KO 96, HCT116 PTEN-null 106, Yeast life ext 89* and SDO1 yeast rescue -1.
C/C(=N\Nc1ccc([N+](=O)[O-])cc1)c1ccc(N)cc1 was read as BB579 growth dn 97*, HCT116 bCat-KO 89, HCT116 PTEN-null 92, Yeast life ext -10 and SDO1 yeast rescue -1.1.
For O=CN(/C=C1\Sc2ccccc2C1=O)Cc1ccccc1 the results were BB579 growth dn -26, HCT116 bCat-KO 94, HCT116 PTEN-null 98, Yeast life ext 48* and SDO1 yeast rescue -0.03.
Screening c1ccc(Nc2nc(N3CCOCC3)nc(N3CCOCC3)n2)cc1 returned BB579 growth dn 7, HCT116 bCat-KO 62, HCT116 PTEN-null 67, Yeast life ext -6 and SDO1 yeast rescue 4.5.
For COCCn1c(-c2ccc(OC)cc2)cnc1SCC(=O)Nc1cccc2ccccc12 the results were BB579 growth dn 2, HCT116 bCat-KO 85, HCT116 PTEN-null 88, Yeast life ext 6 and SDO1 yeast rescue -1.4.
Cc1cc2c(cc(C(=O)O)n2C)s1 was read as BB579 growth dn 56*, HCT116 bCat-KO 101, HCT116 PTEN-null 108, Yeast life ext -7 and SDO1 yeast rescue 0.47.
CCOC(=O)c1cnc(-n2nc(C)cc2C)nc1Nc1ccccc1OC was read as BB579 growth dn -33, HCT116 bCat-KO 87, HCT116 PTEN-null 87, Yeast life ext 0 and SDO1 yeast rescue -1.8.
O=S(=O)(Nc1nc(-c2sccc2Cl)cs1)c1cc(Cl)ccc1Cl was read as BB579 growth dn -24, HCT116 bCat-KO 95, HCT116 PTEN-null 95, Yeast life ext 46* and SDO1 yeast rescue -1.2.
`COc1cc(C(=O)Oc2c(CN3CCOCC3)cc(Cl)c3cccnc23)cc(OC)c1OC` gave BB579 growth dn -6, HCT116 bCat-KO 2.4*, HCT116 PTEN-null 1.5*, Yeast life ext 15 and SDO1 yeast rescue -0.97.
For COc1ccc(C(=O)N/N=C(\c2ccccc2)c2ccccn2)cc1 the results were BB579 growth dn -38, HCT116 bCat-KO 4.6*, HCT116 PTEN-null 6, Yeast life ext 3 and SDO1 yeast rescue -1.4.
`Cc1nn(C)c(C)c1S(=O)(=O)N(CC(=O)N1CCc2ccccc2C1)c1ccc(C(C)C)cc1` gave BB579 growth dn -58, HCT116 bCat-KO 82, HCT116 PTEN-null 72, Yeast life ext -9 and SDO1 yeast rescue -1.1.
CCOc1cc(N2CCOCC2)c(OCC)cc1NC(=O)CN1CCCC1 was read as BB579 growth dn -17, HCT116 bCat-KO 90, HCT116 PTEN-null 95, Yeast life ext 1 and SDO1 yeast rescue 1.2.
For Cc1ccc2c(c1)-c1nc3ccccc3cc1C2=NC1CCCCC1 the results were BB579 growth dn 47*, HCT116 bCat-KO 8, HCT116 PTEN-null 2.8*, Yeast life ext -10 and SDO1 yeast rescue -1.6.
